Experiment [1] is filed under the species Cavia porcellus. Kind of experiment: In vitro inotropic activity was determined by the affects of contractile force on guinea pig left atrium; Maximal increase in force of contraction. The note with it: Cardiac atrium. It is filed as functional. In short, it runs like this:
(§1)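 Isolated atrium preparations in solution bubbled with 95% O2/5% CO2, driven by platinum electrodes with square-wave pulses at 1 Hz (1 ms, twice threshold voltage). After 60 min equilibration, cumulative concentrations were added, each kept until maximal response or arrhythmias appeared.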

For experiment [2], the species on record is Cavia porcellus. Put plainly: (§2) In vitro inotropic activity was determined by the affects of contractile force on guinea pig left atrium. It is filed as functional, organism-based. The note with it: Cardiac atrium. In a few lines: as §1
For experiment [3], the species on record is Cavia porcellus. Kind of experiment: In vitro inotropic activity was determined by the affects of contractile force on guinea pig left atrium. It counts as functional, Cardiac atrium. In a few lines:
as §1

The nature of experiment [4]: Arrhythmogenic activity was determined by the onset of the first series of ectopic beats. It counts as functional, Heart. In a few lines: as §1
Experiment [5] concerns the target Sodium/potassium-transporting ATPase subunit alpha-1 (Canis lupus familiaris, UniProt P50997). Kind of experiment: Inhibition of Na+/K+ ATPase from dog kidney.
The nature of experiment [6]: % of preparations of arrhythmogenic activity was determined by the onset of the first series of ectopic beats. Also noted: concentration or dose not given beside the values. It is filed as functional, Heart. In short, it runs like this: as §1
The species entered for experiment [7] is Cavia porcellus. The experiment is described as §2. It counts as functional, Cardiac atrium. In short, it runs like this:
as §1

This is an account of results in ChEMBL document CHEMBL1130193, “Synthesis, cardiotonic activity, and structure-activity relationships of 17 beta-guanylhydrazone derivatives of 5 beta-androstane-3 beta, 14 beta-diol acting on the Na+,K(+)-ATPase receptor” (J Med Chem, 1997).

In general, Emax refers to the size of the effect at its maximum, as opposed to the concentration needed. In general, EC50 refers to the concentration that produces a half-maximal response. As a reminder, the IC50 is the concentration needed to halve the response being measured. `C[C@]12CC[C@H](O)C[C@H]1CC[C@@H]1[C@@H]2CC[C@]2(C)[C@@H](/C=N/N=C(N)N)CC[C@]12O.Cl` returned an Emax in experiment [1] of 265%. A half-maximal response in experiment [2] (EC50) required 4 µM. The “concentration giving Emax” value in experiment [3] stood at 30 µM. For the same compound, the Activity in experiment [4] worked out at 30 µM; in experiment [6] it was 57%. The compound further showed an IC50 in experiment [5] of 1.58 µM.
In experiment [1], `C[C@]12CC[C@H](O)C[C@H]1CC[C@@H]1[C@@H]2CC[C@]2(C)[C@@H](/C=C/C=N/NC3=NCCN3)CC[C@]12O` had an Emax of 136%. The same compound registered an EC50 in experiment [2] of 9 µM. Moreover, the “concentration giving Emax” value in experiment [3] turned out to be 100 µM. Moreover, the Activity in experiment [4] turned out to be 100 µM; in experiment [6], 50%.
As for `C[C@]12CC[C@H](O)C[C@H]1CC[C@@H]1[C@@H]2CC[C@]2(C)[C@@H](/C=C/C=C/C=N/N=C(N)N)CC[C@]12O`, in experiment [1], the Emax is 98%. The compound also had a 50% effective concentration (EC50) in experiment [2] of 15 µM. For the same compound, in experiment [3], the “concentration giving Emax” value came to 100 µM. In addition, the Activity in experiment [4] was found to be 300 µM; in experiment [6], 100%. The IC50 in experiment [5] was 7.94 µM.
With `C[C@]12CC[C@H](O)C[C@H]1CC[C@@H]1[C@@H]2CC[C@]2(C)[C@@H](/C=N/NC3=NCCN3)CC[C@]12O`, the maximal effect (Emax) in experiment [1] worked out at 129%. For the same compound, in experiment [2], it took 17 µM to reach a half-maximal effect (EC50). Also, the “concentration giving Emax” value in experiment [3] came out at 300 µM. Also, the Activity in experiment [4] was 300 µM; in experiment [6] it was 0%.
`C[C@]12CC[C@H](O)C[C@H]1CC[C@@H]1[C@@H]2CC[C@]2(C)[C@@H](/C=N/NC3=NCCCN3)CC[C@]12O` registered a maximal effect (Emax) in experiment [1] of 62%. Moreover, in experiment [2], a half-maximal effect (EC50) was put at 5 µM. The “concentration giving Emax” value in experiment [3] is 30 µM. In experiment [4], this compound registered an Activity of 30 µM.
In experiment [1], `C[C@]12CC[C@H](O)C[C@H]1CC[C@@H]1[C@@H]2CC[C@]2(C)[C@@H](/C=C/C=N/N=C(N)N)CC[C@]12O` had an Emax of 140%. The compound further displayed an EC50 in experiment [2] of 0.4 µM. In experiment [3], the “concentration giving Emax” value was 3 µM. Also, the values for the Activity in experiment [4] and in experiment [6] were 3 µM and 20%, respectively. The compound also registered an IC50 in experiment [5] of 0.16 µM.
Compound `C[C@]12CC[C@H](O)C[C@H]1CC[C@@H]1[C@@H]2CC[C@]2(C)[C@@H](CNN=C(N)N)CC[C@]12O.Cl` registered an Emax in experiment [1] of 166%. The EC50 in experiment [2] was determined as 8 µM. In addition, the “concentration giving Emax” value in experiment [3] is 30 µM. In addition, the Activity in experiment [4] is 100 µM; in experiment [6], 0%. Also, the IC50 in experiment [5] amounted to 2 µM.
In experiment [1], `C[C@]12CC[C@H](O)C[C@H]1CC[C@@H]1[C@@H]2CC[C@]2(C)[C@@H](/C=C/C3=CC(=O)OC3)CC[C@]12O` gave an Emax of 110%. Further, the 50% effective concentration (EC50) in experiment [2] turned out to be 14 µM. Also, the “concentration giving Emax” value in experiment [7] was 100 µM. For the same compound, the Activity in experiment [4] came to 300 µM; in experiment [6], 0%. For the same compound, the IC50 in experiment [5] stood at 3.98 µM.
For the compound `C[C@]12CC[C@H](O)C[C@H]1CC[C@@H]1[C@@H]2CC[C@]2(C)[C@@H](C3=CC(=O)OC3)CC[C@]12O` [DIGITOXIGENIN], the Emax in experiment [1] was found to be 200%. Further, a half-maximal effect in experiment [2] (EC50) was put at 0.6 µM. Also, the “concentration giving Emax” value in experiment [7] was determined as 3 µM. Also, the figures for the Activity in experiment [4] and in experiment [6] were 10 µM and 60%, respectively. In experiment [5], the IC50 was 0.5 µM.
Consider `C[C@H]1O[C@@H](O[C@H]2[C@@H](O)C[C@H](O[C@H]3[C@@H](O)C[C@H](O[C@H]4CC[C@@]5(C)[C@H](CC[C@@H]6[C@@H]5C[C@@H](O)[C@]5(C)[C@@H](C7=CC(=O)OC7)CC[C@]65O)C4)O[C@@H]3C)O[C@@H]2C)C[C@H](O)[C@@H]1O` [DIGOXIN], for which the midpoint of the response in experiment [2], the EC50, lay at 0.4 µM. Besides, in experiment [3], the “concentration giving Emax” value worked out at 1 µM. In addition, the Activity in experiment [4] is 3 µM; in experiment [6] it was 50%.
